Source: ChEMBL document CHEMBL4043244, “Diverse amide analogs of sulindac for cancer treatment and prevention” (Bioorg Med Chem Lett, 2017)

Columns and labels:
[1] = Growth inhibition of mouse CPC300 cells after 72 hrs by CellTiter-Glo reagent based assay; type: functional, cell-based
697 = test: Growth inhibition of human 697 cells after 72 hrs by CellTiter-Glo reagent based assay; type: functional, cell-based; conditions: 697
PC-3 = test: Growth inhibition of human PC3 cells after 72 hrs by CellTiter-Glo reagent based assay; type: functional; conditions: PC-3, 72 h
In short: (§1)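 Cancer cell lines (PC3 prostate, HT29 colorectal carcinoma, MDA-MB-231 breast) were screened by quantitative high-throughput screening in whole cells, and CC50 values were derived.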

MDA-MB-231 = test: Growth inhibition of human MDA-MB-231 cells after 72 hrs by CellTiter-Glo reagent based assay; type: functional; conditions: MDA-MB-231, 72 h; in short: as §1
HT-29 = test: Growth inhibition of human HT-29 cells after 72 hrs by CellTiter-Glo reagent based assay; type: functional; conditions: HT-29, 72 h; in short: as §1
BJ = test: Growth inhibition of human BJ cells after 72 hrs by CellTiter-Glo reagent based assay; type: cell-based
In short: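 Normal human foreskin fibroblast (BJ) counter-screen for cytotoxicity, with drug tested at 10 μM.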

Jurkat E6.1 = test: Growth inhibition of human Jurkat E6-1 cells after 72 hrs by CellTiter-Glo reagent based assay; type: functional, cell-based; conditions: jurkat e6.1
Raji = test: Growth inhibition of human Raji cells after 72 hrs by CellTiter-Glo reagent based assay; type: functional, cell-based
[2] = Growth inhibition of human NALM16 cells after 72 hrs by CellTiter-Glo reagent based assay; type: functional, cell-based
REH = test: Growth inhibition of human REH cells after 72 hrs by CellTiter-Glo reagent based assay; type: functional, cell-based
[3] = Homo sapiens, REH, 72 h, read-out: EC50
[4] = Homo sapiens, NALM16, 72 h, read-out: EC50
[5] = Homo sapiens, Raji, 72 h, read-out: EC50
[6] = Mus musculus, CPC300, 72 h, read-out: EC50

EC50 (Jurkat E6.1)	EC50 (Raji; raji)	EC50 (Raji; [5])	SMILES	EC50 ([1]; cpc300)	EC50 697	CC50 (PC-3)	CC50 (MDA-MB-231)	CC50 (HT-29)	EC50 (BJ)	EC50 ([2]; nalm16)	EC50 (REH; [3])	EC50 [2, 4]	EC50 (REH; reh)	EC50 [1, 6]
Not Active	Not Active	–	COc1cc(/C=C2/C(C)=C(CC(=O)N3CCN(c4ccncc4)CC3)c3cc(F)ccc32)cc(OC)c1OC	Not Active	Not Active	5.45 µM	6.5 µM	2.79 µM	> 7.57 µM	Not Active	27 µM	–	–	–
Not Active	Not Active	–	CC1=C(CC(=O)N2CCN(CCCN(C)C)CC2)c2cc(F)ccc2/C1=C\c1nc2ccccc2s1	Not Active	Not Active	4.21 µM	2.9 µM	1.62 µM	> 7.57 µM	–	–	0.097 µM	Not Active	–
Not Active	–	47 µM	CC1=C(CC(=O)NCCN2CCCC2)c2cc(F)ccc2/C1=C\c1nc2ccccc2s1	Not Active	Not Active	4.94 µM	3.56 µM	1.21 µM	> 7.57 µM	Not Active	18 µM	–	–	–
Not Active	Not Active	–	CSc1ccc(/C=C2/C(C)=C(CC(=O)NCCN(C)C)c3cc(F)ccc32)cc1	Not Active	Not Active	3.12 µM	2.67 µM	0.65 µM	> 7.57 µM	Not Active	–	–	Not Active	–
Not Active	–	0.83 µM	CSc1ccc(/C=C2/C(C)=C(CC(=O)N(C)CCN(C)C)c3cc(F)ccc32)cc1	Not Active	Not Active	5.63 µM	3.98 µM	1.83 µM	> 7.57 µM	–	–	0.071 µM	Not Active	–
Not Active	Not Active	–	CC1=C(CC(=O)NCCCN(C)C)c2cc(F)ccc2/C1=C\c1nc2ccccc2s1	–	Not Active	3.25 µM	1.93 µM	1.05 µM	> 7.57 µM	–	–	0.35 µM	Not Active	65 µM
Not Active	Not Active	–	CSc1ccc(/C=C2/C(C)=C(CC(=O)N3CCN(CCN(C)C)CC3)c3cc(F)ccc32)cc1	–	Not Active	6.23 µM	4.05 µM	2.17 µM	> 7.57 µM	–	–	1.9 µM	Not Active	27 µM
Not Active	Not Active	–	CC1=C(CC(=O)N2CCN(c3ccncc3)CC2)c2cc(F)ccc2/C1=C\c1nc2ccccc2s1	–	Not Active	12.3 µM	7.71 µM	5.25 µM	> 7.57 µM	Not Active	–	–	Not Active	72 µM
Not Active	Not Active	–	CSc1ccc(/C=C2/C(C)=C(CC(=O)N3CCN(c4ccncc4)CC3)c3cc(F)ccc32)cc1	–	Not Active	2.76 µM	3.08 µM	1.13 µM	> 7.57 µM	Not Active	–	–	Not Active	50 µM
